Source: ChEMBL document CHEMBL1157300, “(+)-N-Deoxymilitarinone A, a neuritogenic pyridone alkaloid from the insect pathogenic fungus Paecilomyces farinosus” (J Nat Prod, 2006)
The source made the active and inactive calls. The rule behind the calls is not given here.

Experiments:
PC-12 [1] = experiment: Neuritogenic activity in rat PC12 cells assessed as neurite length equal or less than cell body at 33 uM after 48 hrs; type: functional
Procedure, shortened: (§1)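 PC-12 cells on collagen (1 × 10^5 cells/mL, 4 h pre-culture) treated in duplicate for 48 h, compound delivered in MeOH (0.3% final); NGF 10 ng/mL and 0.3% MeOH controls. By phase contrast, over 300 cells or aggregates per well in six random fields classed as round with no neurite, neurite ≤ cell body, or neurite ≥ twice cell diameter; given as % of cells.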

PC-12 [2] = experiment: Induction of neurite outgrowth in rat PC12 cells at 10 uM after 48 hrs; type: functional, cell-based
Procedure, shortened: (§2)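 PC-12 cells plated on collagen at 1 × 10^5 cells/mL and cultured 4 h. Compound added from MeOH at 3.3, 10, 33 or 100 µM (0.3% MeOH final), in duplicate, then incubated 48 h. Positive control NGF 10 ng/mL; negative control 0.3% MeOH. Over 300 cells or aggregates per well in six random fields scored by phase-contrast microscopy for neurite outgrowth.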

PC-12 [3] = experiment: Neuritogenic activity in rat PC12 cells assessed as round shaped cells with no neurite outgrowth at 100 uM after 48 hrs; type: functional; procedure, shortened: as §1
PC-12 [4] = experiment: Induction of neurite outgrowth in rat PC12 cells at 3.3 uM after 48 hrs; type: functional, cell-based; procedure, shortened: as §2
[5] = Cytotoxicity against human IMR32 cells assessed as cell viability at 10 uM by MTT assay relative to control; type: cell-based; conditions: imr-32, 10 µM
Procedure, shortened: (§3)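 IMR-32 cells grown in MEM/F12 with 10% fetal bovine serum; viability read by MTT assay in 96-well format. Test concentrations were 1, 10 and 100 µM, each tested six times.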

[6] = Cytotoxicity against human IMR32 cells assessed as cell viability at 100 uM by MTT assay relative to control; type: cell-based, IMR-32; conditions: read-out: Activity; procedure, shortened: as §3
PC-12 [7] = experiment: Induction of neurite outgrowth in rat PC12 cells at 33 uM after 48 hrs; type: functional; procedure, shortened: as §2
PC-12 [8] = experiment: Neuritogenic activity in rat PC12 cells assessed as neurite length equal or less than cell body at 100 uM after 48 hrs; type: functional; procedure, shortened: as §1
[9] = Cytotoxicity against human IMR32 cells assessed as cell viability at 1 uM by MTT assay relative to control; type: cell-based; conditions: imr-32, 1 µM; procedure, shortened: as §3
PC-12 [10] = experiment: Neuritogenic activity in rat PC12 cells assessed as neurite length twice the cell diameter or longer at 100 uM after 48 hrs; type: functional; procedure, shortened: as §1
PC-12 [11] = experiment: Induction of neurite outgrowth in rat PC12 cells at 100 uM after 48 hrs; type: functional; procedure, shortened: as §2
PC-12 [12] = experiment: Neuritogenic activity in rat PC12 cells assessed as round shaped cells with no neurite outgrowth at 33 uM after 48 hrs; type: functional; procedure, shortened: as §1

SMILES: CC[C@@H](C)C[C@@H](C)/C=C(C)/C=C/C=C/C(=O)c1c(O)c([C@]2(O)CC[C@@H](O)CC2)c[nH]c1=O [N-DEOXYMILITARINONE A]
- Activity (PC-12 [1]): 12%
- Activity (PC-12 [2]): inactive
- Activity (PC-12 [3]): 49%
- Activity (PC-12 [4]): inactive
- Activity [5]: Not Active
- viability at 100 µM [6]: 22%
- Activity (PC-12 [7]): 12%
- Activity (PC-12 [8]): 30%
- Activity [9]: Not Active
- Activity (PC-12 [10]): 21%
- Activity (PC-12 [11]): 51%
- Activity (PC-12 [12]): 88%
